Assay results published in ChEMBL document CHEMBL3351306, “Physicochemical property-driven optimization of diarylaniline compounds as potent HIV-1 non-nucleoside reverse transcriptase inhibitors” (Bioorg Med Chem Lett, 2014).
Converted amounts (≈) assume the structure as drawn.

What was measured:
[1] = tested on: Human immunodeficiency virus 1; experiment: Antiviral activity against wild type HIV1 3B infected in human MT2 cells assessed as inhibition of viral replication; type: functional, organism-based; conditions: Human immunodeficiency virus 1, 3B
MT2 = experiment: Cytotoxicity against human MT2 cells assessed as cell viability; type: cell-based
Summary of the method: (§1)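 Run in MT-2 cells, at least in triplicate, reported as mean ± SD; the paired antiviral measurement used wild-type HIV-1 IIIB replication in MT-2 cells.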

[2] = Selectivity index, ratio of CC50 for human MT2 cells to EC50 for wild type HIV1 3B; type: toxicity, cell-based; conditions: read-out: Selectivity Index; summary of the method: as §1
[3] = tested on: Human immunodeficiency virus 1; experiment: Fold resistance, ratio of EC50 for HIV1 A17 expressing K103N/Y181C mutant infected in human MT2 cells to EC50 for wild-type HIV1 3B infected in human MT2 cells; type: functional
[4] = Aqueous solubility of the compound at pH 2 by HPLC analysis; type: physicochemical; conditions: buffer
Summary of the method: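 Solubility in aqueous buffer at pH 2.0, chosen to mimic stomach conditions; dissolved compound quantified by HPLC.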

[5] = Aqueous solubility of the compound at pH 7.4 by HPLC analysis; type: physicochemical; conditions: buffer
Summary of the method: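 Solubility in aqueous buffer at pH 7.4, chosen to mimic plasma conditions; dissolved compound quantified by HPLC.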

[6] = Lipophilicity, log P of the compound by HPLC analysis; type: physicochemical
Summary of the method: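 Log P determined experimentally by HPLC at pH 7.4.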

[7] = tested on: Human immunodeficiency virus 1; experiment: Antiviral activity against drug-resistant HIV1 A17 expressing K103N/Y181C mutant infected in human MT2 cells assessed as inhibition of viral replication; conditions: Human immunodeficiency virus 1, A17, MT2

| Compound | EC50 [1] | CC50 (MT2) | selectivity ratio [2] | Ratio EC50 [3] | solubility [4] | solubility [5] | logP [6] | EC50 [7] | logP ([6]; read-out: logP) |
| --- | --- | --- | --- | --- | --- | --- | --- | --- | --- |
| Cc1cc(C#N)cc(C)c1Oc1cc(Nc2ccc(C#N)cc2)c(N)cc1CO | 1.07 nM | 122000 nM | 114000 | 30.9 | 9.12 µg/mL (≈ 23.7 µM) | 0.86 µg/mL (≈ 2.24 µM) | 3.57 | 33.1 nM | – |
| CNCc1cc(N)c(Nc2ccc(C#N)cc2)cc1Oc1c(C)cc(C#N)cc1C | 9.94 nM | 12700 nM | 1280 | 11.6 | 263 µg/mL (≈ 662 µM) | 159 µg/mL (≈ 400 µM) | 1.86 | 115 nM | – |
| Cc1cc(C#N)cc(C)c1Oc1cc(Nc2ccc(C#N)cc2)c(N)cc1CNC1CC1 | 10.6 nM | 12100 nM | 1140 | 12.3 | 286 µg/mL (≈ 675 µM) | 13 µg/mL (≈ 30.7 µM) | 3.84 | 130 nM | – |
| Cc1cc(C#N)cc(C)c1Oc1cc(Nc2ccc(C#N)cc2)c(N)cc1CNCCCO | 6.1 nM | 15100 nM | 2480 | >328 | 290 µg/mL (≈ 657 µM) | 236 µg/mL (≈ 534 µM) | 1.81 | > 2000 nM | – |
| Cc1cc(C#N)cc(C)c1Oc1cc(Nc2ccc(C#N)cc2)c(N)cc1CN1CCN(C)CC1 | 170 nM | 96900 nM | 570 | >11.8 | – | – | – | > 2000 nM | – |
| Cc1cc(C#N)cc(C)c1Oc1cc(Nc2ccc(C#N)cc2)c(N)cc1COC(C)C | 14 nM | 89400 nM | 6390 | 22.5 | – | – | – | 315 nM | – |
| COCc1cc(N)c(Nc2ccc(C#N)cc2)cc1Oc1c(C)cc(C#N)cc1C | 3.54 nM | 146000 nM | 41200 | 84.2 | 3.75 µg/mL (≈ 9.41 µM) | 0.07 µg/mL (≈ 0.176 µM) | 3.84 | 298 nM | – |
| CC(=O)OCc1cc(N)c(Nc2ccc(C#N)cc2)cc1Oc1c(C)cc(C#N)cc1C | 1.06 nM | 113000 nM | 107000 | 353 | 16.7 µg/mL (≈ 39.2 µM) | 0.2 µg/mL (≈ 0.469 µM) | 4.4 | 374 nM | – |
| COCc1cc(N)c(Nc2ccc(C#N)cc2)cc1Oc1c(C)cc(/C=C/C#N)cc1C | 5.74 nM | 50300 nM | 8760 | 2.6 | 1.7 µg/mL (≈ 4 µM) | 0.11 µg/mL (≈ 0.259 µM) | 4.13 | 14.7 nM | – |
| COCc1cc(N)c(Nc2ccc(C#N)cc2)cc1Oc1c(C)cc(CCC#N)cc1C | 3.25 nM | – | > 61500 | 0.91 | 1.82 µg/mL (≈ 4.27 µM) | 0.66 µg/mL (≈ 1.55 µM) | 3.25 | 2.95 nM | – |
| CC(=O)OCc1cc(N)c(Nc2ccc(C#N)cc2)cc1Oc1c(C)cc(/C=C/C#N)cc1C | 0.82 nM | 96300 nM | 117000 | 44.5 | 1.87 µg/mL (≈ 4.13 µM) | 0.49 µg/mL (≈ 1.08 µM) | 4.48 | 36.5 nM | – |
| CC(=O)OCc1cc(N)c(Nc2ccc(C#N)cc2)cc1Oc1c(C)cc(CCC#N)cc1C | 0.96 nM | 44800 nM | 46700 | 5.1 | 2.63 µg/mL (≈ 5.79 µM) | 1.86 µg/mL (≈ 4.09 µM) | 2.84 | 4.92 nM | – |
| Cc1cc(/C=C/C#N)cc(C)c1Nc1ccnc(Nc2ccc(C#N)cc2)n1 [RILPIVIRINE] | – | 90700 nM | – | – | – | – | – | – | > 5 |
